Tested on: U2OS
Experiment: Multiplex assay against U2OS
Format: toxicity, cell-based
Conditions: human
In short: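 Per cents of healthy-nucleus cells form the tubulin, mitochondrial-mass and membrane-permeability phenotype values. Live cells were stained at seeding with Hoechst33342, BioTracker Green Microtubule Cytoskeleton Dye, MitoTracker Red and Annexin V Alexa Fluor 680. After compound addition they were imaged on a CQ1 microscope at 37°C and 5% CO2, and CellPathfinder machine-learning gating split them into Hoechst high-intensity objects or normal cells, normal cells into healthy, pyknosed or fragmented nuclei, and pyknosed cells into mitotic or apoptotic.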

[1] = 12 h, 1 µM, compound concentration 1 uM, replicate 1
[2] = 12 h, 1 µM, compound concentration 1 uM, replicate 2
[3] = 12 h, 10 µM, compound concentration 10 uM, replicate 1
[4] = 12 h, 10 µM, compound concentration 10 uM, replicate 2
[5] = 24 h, 1 µM, compound concentration 1 uM, replicate 1
[6] = 24 h, 1 µM, compound concentration 1 uM, replicate 2
[7] = 24 h, 10 µM, compound concentration 10 uM, replicate 1
[8] = 24 h, 10 µM, compound concentration 10 uM, replicate 2
[9] = 48 h, 1 µM, compound concentration 1 uM, replicate 1
[10] = 48 h, 1 µM, compound concentration 1 uM, replicate 2
[11] = 48 h, 10 µM, compound concentration 10 uM, replicate 1
[12] = 48 h, 10 µM, compound concentration 10 uM, replicate 2

COc1cc(C(=O)N(CCCc2ccccc2)Cc2ccc(CC(=O)O)cc2)cc(OC)c1C
Population Apoptotic (%) [1]: 95%
Population Fragmented Nuclei (%) [1]: 29%
Population Healthy Nuclei (%) [1]: 60%
Population Hoechst High Intensity Objects (%) [1]: 4%
Population Membrane Permeable-Phenotype (%) [1]: 7%
Population Mitochondria Different-Phenotype (%) [1]: 4%
Population Mitotic Cells (%) [1]: 4%
Population Normal (%) [1]: 95%
Population Pyknosed Nuclei (%) [1]: 10%
Population Tubulin-Different-Phenotype (%) [1]: 4%
Total Cell Count [1]: 228
Population Apoptotic (%) [2]: 70%
Population Fragmented Nuclei (%) [2]: 23%
Population Healthy Nuclei (%) [2]: 65%
Population Membrane Permeable-Phenotype (%) [2]: 8%
Population Mitochondria Different-Phenotype (%) [2]: 1%
Population Mitotic Cells (%) [2]: 30%
Population Pyknosed Nuclei (%) [2]: 11%
Population Tubulin-Different-Phenotype (%) [2]: 1%
Total Cell Count [2]: 93
Population Apoptotic (%) [3]: 82%
Population Fragmented Nuclei (%) [3]: 22%
Population Healthy Nuclei (%) [3]: 71%
Population Hoechst High Intensity Objects (%) [3]: 0%
Population Membrane Permeable-Phenotype (%) [3]: 5%
Population Mitochondria Different-Phenotype (%) [3]: 0%
Population Mitotic Cells (%) [3]: 17%
Population Normal (%) [3]: 99%
Population Pyknosed Nuclei (%) [3]: 6%
Population Tubulin-Different-Phenotype (%) [3]: 2%
Total Cell Count [3]: 262
Population Apoptotic (%) [4]: 100%
Population Fragmented Nuclei (%) [4]: 15%
Population Healthy Nuclei (%) [4]: 79%
Population Hoechst High Intensity Objects (%) [4]: 1%
Population Membrane Permeable-Phenotype (%) [4]: 2%
Population Mitochondria Different-Phenotype (%) [4]: 3%
Population Mitotic Cells (%) [4]: 0%
Population Normal (%) [4]: 98%
Population Pyknosed Nuclei (%) [4]: 4%
Population Tubulin-Different-Phenotype (%) [4]: 4%
Total Cell Count [4]: 171
Population Apoptotic (%) [5]: 84%
Population Fragmented Nuclei (%) [5]: 29%
Population Healthy Nuclei (%) [5]: 61%
Population Hoechst High Intensity Objects (%) [5]: 2%
Population Membrane Permeable-Phenotype (%) [5]: 7%
Population Mitochondria Different-Phenotype (%) [5]: 6%
Population Mitotic Cells (%) [5]: 15%
Population Normal (%) [5]: 97%
Population Pyknosed Nuclei (%) [5]: 9%
Population Tubulin-Different-Phenotype (%) [5]: 4%
Total Cell Count [5]: 288
Population Apoptotic (%) [6]: 73%
Population Fragmented Nuclei (%) [6]: 22%
Population Healthy Nuclei (%) [6]: 64%
Population Hoechst High Intensity Objects (%) [6]: 4%
Population Membrane Permeable-Phenotype (%) [6]: 2%
Population Mitochondria Different-Phenotype (%) [6]: 2%
Population Mitotic Cells (%) [6]: 26%
Population Normal (%) [6]: 95%
Population Pyknosed Nuclei (%) [6]: 13%
Population Tubulin-Different-Phenotype (%) [6]: 0%
Total Cell Count [6]: 120
Population Apoptotic (%) [7]: 94%
Population Fragmented Nuclei (%) [7]: 18%
Population Healthy Nuclei (%) [7]: 76%
Population Hoechst High Intensity Objects (%) [7]: 0%
Population Membrane Permeable-Phenotype (%) [7]: 7%
Population Mitochondria Different-Phenotype (%) [7]: 2%
Population Mitotic Cells (%) [7]: 5%
Population Normal (%) [7]: 99%
Population Pyknosed Nuclei (%) [7]: 5%
Population Tubulin-Different-Phenotype (%) [7]: 3%
Total Cell Count [7]: 318
Population Apoptotic (%) [8]: 84%
Population Fragmented Nuclei (%) [8]: 12%
Population Healthy Nuclei (%) [8]: 80%
Population Hoechst High Intensity Objects (%) [8]: 2%
Population Mitochondria Different-Phenotype (%) [8]: 5%
Population Mitotic Cells (%) [8]: 15%
Population Normal (%) [8]: 97%
Population Pyknosed Nuclei (%) [8]: 6%
Population Tubulin-Different-Phenotype (%) [8]: 5%
Total Cell Count [8]: 192
Population Apoptotic (%) [9]: 86%
Population Fragmented Nuclei (%) [9]: 23%
Population Healthy Nuclei (%) [9]: 69%
Population Hoechst High Intensity Objects (%) [9]: 3%
Population Membrane Permeable-Phenotype (%) [9]: 5%
Population Mitochondria Different-Phenotype (%) [9]: 2%
Population Mitotic Cells (%) [9]: 13%
Population Normal (%) [9]: 96%
Population Pyknosed Nuclei (%) [9]: 7%
Population Tubulin-Different-Phenotype (%) [9]: 4%
Total Cell Count [9]: 408
Population Apoptotic (%) [10]: 78%
Population Fragmented Nuclei (%) [10]: 22%
Population Healthy Nuclei (%) [10]: 64%
Population Hoechst High Intensity Objects (%) [10]: 6%
Population Membrane Permeable-Phenotype (%) [10]: 7%
Population Mitochondria Different-Phenotype (%) [10]: 5%
Population Mitotic Cells (%) [10]: 21%
Population Normal (%) [10]: 93%
Population Pyknosed Nuclei (%) [10]: 12%
Population Tubulin-Different-Phenotype (%) [10]: 6%
Total Cell Count [10]: 159
Population Apoptotic (%) [11]: 93%
Population Fragmented Nuclei (%) [11]: 18%
Population Healthy Nuclei (%) [11]: 75%
Population Hoechst High Intensity Objects (%) [11]: 1%
Population Membrane Permeable-Phenotype (%) [11]: 4%
Population Mitochondria Different-Phenotype (%) [11]: 2%
Population Mitotic Cells (%) [11]: 6%
Population Normal (%) [11]: 98%
Population Pyknosed Nuclei (%) [11]: 6%
Population Tubulin-Different-Phenotype (%) [11]: 2%
Total Cell Count [11]: 504
Population Apoptotic (%) [12]: 94%
Population Fragmented Nuclei (%) [12]: 15%
Population Healthy Nuclei (%) [12]: 71%
Population Hoechst High Intensity Objects (%) [12]: 3%
Population Membrane Permeable-Phenotype (%) [12]: 8%
Population Mitochondria Different-Phenotype (%) [12]: 1%
Population Mitotic Cells (%) [12]: 5%
Population Normal (%) [12]: 96%
Population Pyknosed Nuclei (%) [12]: 13%
Population Tubulin-Different-Phenotype (%) [12]: 4%
Total Cell Count [12]: 280

COc1ccc2c(c1)C(C(=O)N(Cc1ccc(N(C)C)cc1)c1ccc(C(C)C)cc1)CCC2.Cl (stereo unspecified)
Population Apoptotic (%) [1]: 70%
Population Fragmented Nuclei (%) [1]: 36%
Population Healthy Nuclei (%) [1]: 54%
Population Hoechst High Intensity Objects (%) [1]: 4%
Population Membrane Permeable-Phenotype (%) [1]: 8%
Population Mitochondria Different-Phenotype (%) [1]: 5%
Population Mitotic Cells (%) [1]: 29%
Population Normal (%) [1]: 95%
Population Pyknosed Nuclei (%) [1]: 9%
Population Tubulin-Different-Phenotype (%) [1]: 4%
Total Cell Count [1]: 264
Population Fragmented Nuclei (%) [2]: 17%
Population Healthy Nuclei (%) [2]: 73%
Population Hoechst High Intensity Objects (%) [2]: 3%
Population Membrane Permeable-Phenotype (%) [2]: 9%
Population Mitochondria Different-Phenotype (%) [2]: 3%
Population Mitotic Cells (%) [2]: 30%
Population Normal (%) [2]: 96%
Population Pyknosed Nuclei (%) [2]: 8%
Population Tubulin-Different-Phenotype (%) [2]: 2%
Total Cell Count [2]: 122
Population Apoptotic (%) [3]: 38%
Population Fragmented Nuclei (%) [3]: 27%
Population Healthy Nuclei (%) [3]: 50%
Population Hoechst High Intensity Objects (%) [3]: 4%
Population Membrane Permeable-Phenotype (%) [3]: 73%
Population Mitochondria Different-Phenotype (%) [3]: 55%
Population Mitotic Cells (%) [3]: 61%
Population Normal (%) [3]: 95%
Population Pyknosed Nuclei (%) [3]: 22%
Population Tubulin-Different-Phenotype (%) [3]: 80%
Total Cell Count [3]: 224
Population Apoptotic (%) [4]: 60%
Population Fragmented Nuclei (%) [4]: 16%
Population Healthy Nuclei (%) [4]: 60%
Population Membrane Permeable-Phenotype (%) [4]: 43%
Population Mitochondria Different-Phenotype (%) [4]: 73%
Population Mitotic Cells (%) [4]: 40%
Population Pyknosed Nuclei (%) [4]: 23%
Population Tubulin-Different-Phenotype (%) [4]: 58%
Total Cell Count [4]: 113
Population Apoptotic (%) [5]: 75%
Population Fragmented Nuclei (%) [5]: 27%
Population Healthy Nuclei (%) [5]: 61%
Population Hoechst High Intensity Objects (%) [5]: 4%
Population Membrane Permeable-Phenotype (%) [5]: 5%
Population Mitochondria Different-Phenotype (%) [5]: 4%
Population Mitotic Cells (%) [5]: 24%
Population Normal (%) [5]: 95%
Population Pyknosed Nuclei (%) [5]: 11%
Population Tubulin-Different-Phenotype (%) [5]: 4%
Total Cell Count [5]: 273
Population Apoptotic (%) [6]: 100%
Population Fragmented Nuclei (%) [6]: 18%
Population Healthy Nuclei (%) [6]: 73%
Population Hoechst High Intensity Objects (%) [6]: 2%
Population Mitochondria Different-Phenotype (%) [6]: 1%
Population Mitotic Cells (%) [6]: 0%
Population Normal (%) [6]: 97%
Population Pyknosed Nuclei (%) [6]: 7%
Population Tubulin-Different-Phenotype (%) [6]: 2%
Total Cell Count [6]: 146
Population Apoptotic (%) [7]: 71%
Population Fragmented Nuclei (%) [7]: 25%
Population Healthy Nuclei (%) [7]: 50%
Population Hoechst High Intensity Objects (%) [7]: 2%
Population Membrane Permeable-Phenotype (%) [7]: 54%
Population Mitochondria Different-Phenotype (%) [7]: 42%
Population Mitotic Cells (%) [7]: 28%
Population Normal (%) [7]: 97%
Population Pyknosed Nuclei (%) [7]: 24%
Population Tubulin-Different-Phenotype (%) [7]: 49%
Total Cell Count [7]: 224
Population Apoptotic (%) [8]: 86%
Population Fragmented Nuclei (%) [8]: 20%
Population Healthy Nuclei (%) [8]: 57%
Population Hoechst High Intensity Objects (%) [8]: 9%
Population Membrane Permeable-Phenotype (%) [8]: 45%
Population Mitochondria Different-Phenotype (%) [8]: 53%
Population Mitotic Cells (%) [8]: 13%
Population Normal (%) [8]: 90%
Population Pyknosed Nuclei (%) [8]: 22%
Population Tubulin-Different-Phenotype (%) [8]: 48%
Total Cell Count [8]: 115
Population Apoptotic (%) [9]: 80%
Population Fragmented Nuclei (%) [9]: 21%
Population Healthy Nuclei (%) [9]: 65%
Population Hoechst High Intensity Objects (%) [9]: 2%
Population Membrane Permeable-Phenotype (%) [9]: 10%
Population Mitochondria Different-Phenotype (%) [9]: 5%
Population Mitotic Cells (%) [9]: 20%
Population Normal (%) [9]: 97%
Population Pyknosed Nuclei (%) [9]: 13%
Population Tubulin-Different-Phenotype (%) [9]: 3%
Total Cell Count [9]: 369
Population Apoptotic (%) [10]: 93%
Population Fragmented Nuclei (%) [10]: 17%
Population Healthy Nuclei (%) [10]: 73%
Population Hoechst High Intensity Objects (%) [10]: 3%
Population Membrane Permeable-Phenotype (%) [10]: 6%
Population Mitochondria Different-Phenotype (%) [10]: 4%
Population Mitotic Cells (%) [10]: 6%
Population Normal (%) [10]: 96%
Population Pyknosed Nuclei (%) [10]: 8%
Population Tubulin-Different-Phenotype (%) [10]: 2%
Total Cell Count [10]: 203
Population Apoptotic (%) [11]: 73%
Population Fragmented Nuclei (%) [11]: 21%
Population Healthy Nuclei (%) [11]: 47%
Population Hoechst High Intensity Objects (%) [11]: 3%
Population Membrane Permeable-Phenotype (%) [11]: 43%
Population Mitochondria Different-Phenotype (%) [11]: 26%
Population Mitotic Cells (%) [11]: 26%
Population Normal (%) [11]: 96%
Population Pyknosed Nuclei (%) [11]: 30%
Population Tubulin-Different-Phenotype (%) [11]: 31%
Total Cell Count [11]: 265
Population Apoptotic (%) [12]: 92%
Population Fragmented Nuclei (%) [12]: 26%
Population Healthy Nuclei (%) [12]: 49%
Population Hoechst High Intensity Objects (%) [12]: 8%
Population Mitochondria Different-Phenotype (%) [12]: 36%
Population Mitotic Cells (%) [12]: 7%
Population Normal (%) [12]: 91%
Population Pyknosed Nuclei (%) [12]: 24%
Population Tubulin-Different-Phenotype (%) [12]: 42%
Total Cell Count [12]: 126

— ChEMBL document CHEMBL5058577, “EUbOPEN Chemogenomics Library 2 (Multiplex)” (2022)
